Most compounds without a hit are left out; they make up all but 1.9% or so of the library.
NPY-Y1 PAM-ag: human NPY-Y1 potentiation or agonism, primary screen | P25929 | NPY-Y1 expressing cells, potentiator/agonist activation | activation, % at 3.6 µM | 0.37% of 220,000 active | AID 1304; in the data active means activation above about 33%, passing the limit was not always enough;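 further: cells stimulated with NPY at EC10 then isoproterenol at EC100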
NPY Y2 blocker: antagonists of human neuropeptide Y receptor Y2. P49146. NPY-Y2 expressing cells, antagonist mode. inhibition, % at 2.7 µM. 0.99% of 140,000 active; in the data active means inhibition above about 17%
Target sequence (P49146 whole entry, looked up): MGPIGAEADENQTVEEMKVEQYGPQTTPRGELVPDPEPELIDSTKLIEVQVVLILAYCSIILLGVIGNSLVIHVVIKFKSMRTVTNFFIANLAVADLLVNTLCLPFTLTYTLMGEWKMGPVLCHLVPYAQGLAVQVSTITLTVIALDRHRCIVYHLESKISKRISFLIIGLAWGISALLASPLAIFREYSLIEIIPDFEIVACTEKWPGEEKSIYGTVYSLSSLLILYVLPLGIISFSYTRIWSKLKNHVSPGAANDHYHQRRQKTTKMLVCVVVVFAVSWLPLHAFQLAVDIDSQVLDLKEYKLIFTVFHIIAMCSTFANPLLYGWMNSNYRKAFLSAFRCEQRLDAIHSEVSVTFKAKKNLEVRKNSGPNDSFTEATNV
NPY-Y1 antag: NPY-Y1 (human) receptor antagonism; HEK293-CNG Y1 cells, membrane potential fluorescence; NPY at EC95, then isoproterenol; AID 1040; 1% of 200,000 active; inhibition, % at 3.6 µM;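 active means inhibition above the campaign mean inhibition of all tested compounds plus 3 SD, cut at about 20% in these data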
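Test system – HEK293 Y1/CNG channel cell line · Also added – NPY agonist 25 nM, then isoproterenol 1 µM plus Ro 20-1724 25 µM · Compound dosing – one concentration, 3.6 µM, in 0.4% DMSO · Schedule – compound incubation 1 h at room temperature, readout 45 min post-stimulation · Technique – fluorescence, membrane potential probe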
NPY2 pot ag: potentiators or agonists of human neuropeptide Y receptor Y2. P49146. cells expressing NPY-Y2, potentiator/agonist read-out. activation, % at 3.6 µM. 0.45% of 220,000 active. AID 1359; in the data active means activation above about 27%;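 further: cells stimulated with NPY near EC25 plus isoproterenol at EC100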
NPY-Y2 confirm: confirmation of human NPY-Y2 receptor potentiators or agonists. shares compounds with NPY2 pot ag. cell-based NPY-Y2 potentiator/agonist assay. activation, % at 3.6 µM. 20% of 450 active. AID 1539; in the data active means activation above about 33%
NPY-Y1 potentiator: potentiates or activates NPY-Y1, counter-screen for NPY-Y2 hits; shares compounds with NPY2 pot ag; Y1 HEK293-CNG cells, membrane potential fluorescence; activation, % at 3.6 µM; 20% of 450 active; in the data active means activation above about 45%;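 further: cells stimulated with submaximal NPY then isoproterenol with phosphodiesterase inhibitor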
NPY-Y1 agonist 2: activates human NPY-Y1, counter-screen for NPY-Y2 potentiators; 37% of 450 active; shares compounds with NPY2 pot ag; activation, % at 3.6 µM; HEK293 Y1-CNGC, membrane potential fluorescence, agonism;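 active means activation above the mean of DMSO-only control wells plus 3 SD, cut at about 18% in these data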;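 further: cells stimulated with 1 µM isoproterenol plus the PDE inhibitor Ro 20-1724; Y1 agonists lower the membrane potential dye signal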
CNGC inh: cyclic nucleotide gated channel inhibition as counter-screen; shares compounds with NPY2 pot ag; HEK293-CNG parental, isoproterenol cAMP, membrane potential fluorescence; inhibition, % at 3.6 µM; 32% of 450 active; AID 1703;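 active means inhibition above the control-well mean plus 3 SD of those wells, cut at about 22% in these data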
NPY-Y2 ag 2: counter-screen for NPY-Y2 potentiators: agonists of human NPY-Y2; HEK293 Y2/CNGC cells, membrane potential fluorescence, agonist mode; 56% of 450 active; AID 1710; activation, % at 3.6 µM; shares compounds with NPY2 pot ag;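 active means activation above the mean of solvent-only control wells plus 3 SD, cut at about 10% in these data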;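 further: cells stimulated by isoproterenol with no NPY added so direct agonism is tested; agonism lowers probe fluorescence through less cAMP and CNG channel opening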
Hits are given with their value; 0 = inactive; - = no result shown.

SMILES	NPY-Y1 PAM-ag	NPY Y2 blocker	NPY-Y1 antag	NPY2 pot ag	NPY-Y2 confirm	NPY-Y1 potentiator	NPY-Y1 agonist 2	CNGC inh	NPY-Y2 ag 2
CC(C)c1ccc(NS(=O)(=O)c2ccc3[nH]cc(C(=O)N4CCC(C(N)=O)CC4)c(=O)c3c2)cc1	0	0	0	38.7	0	0	18.1	0	11.7
CCNc1c(C(=O)O)ccc2c1C(=O)c1ccccc1C2=O	0	0	0	0	-	-	-	-	-
CSC(=NC#N)N1CCN(c2ccc([N+](=O)[O-])cc2)CC1	0	-	0	0	-	-	-	-	-
COc1ccc(N=c2cc(-c3ccc(OC)cc3)oc3ccccc23)cc1	0	0	0	29.6	51.8	73.5	61.1	52.7	54.4
CCCCCCCOC(=O)C[N+](C)(C)CCOC1CC2CCC1(C)C2(C)C (centres undefined)	0	0	0	0	-	-	-	-	-
O=P(OC1CCCCC1)(OC1CCCCC1)C(Nc1ccccc1)c1cccnc1 (centres undefined)	0	-	-	43.7	0	0	17.4	27.6	19.6
COc1ccccc1CC(=O)Nc1ccc2c(c1)C(=O)NC2=O	0	-	0	0	-	-	-	-	-
CCSc1ccc(-c2cccc([N+](=O)[O-])c2)nn1	0	-	0	0	-	-	-	-	-
COc1ccc(NS(=O)(=O)c2cnc[nH]2)cc1	0	-	0	30.4	0	0	0	0	0
Oc1ccc(Cl)cc1-c1cc(-c2ccco2)[nH]n1	0	0	0	28.7	0	0	32.6	23.6	31.5
O=C(CN(c1cccc(C(F)(F)F)c1)S(=O)(=O)c1ccc(Cl)c([N+](=O)[O-])c1)NCc1ccc(F)cc1	0	0	0	35.5	67.8	84.7	85.2	64.0	79.0
Cc1cccc2c1CC(C)(C)N=C2C1=C(O)CC(C)(C)CC1=O	0	0	0	75.6	0	0	0	0	0
CCOC(=O)C(=CNc1ccc(NC2=NCC(C)S2)cc1)C(=O)OCC (centres undefined)	0	0	0	46.6	0	0	0	0	0
CC1CCCN(C(=O)c2ccc3c(c2NCCO)C(=O)c2ccccc2C3=O)C1 (centres undefined)	0	0	0	31.1	45.9	61.8	38.0	31.2	42.2
COc1cc(/C=N/NC(=O)CCOc2ccccc2C)cc(Br)c1O	0	-	0	0	-	-	-	-	-
COc1ccc(C(=O)c2c[nH]c(C(=O)N=CN(C)C)c2)cc1	0	-	0	0	-	-	-	-	-
O=C1c2ccccc2-c2onc3ccc(NCCCn4ccnc4)c1c23	0	33.6	0	38.4	0	0	0	0	0
O=C1c2nccnc2C(=O)N1c1ccc(F)cc1	0	-	0	0	-	-	-	-	-
COC(=O)COc1ccc(S(=O)(=O)N2CCN(c3ccccc3)CC2)cc1	0	-	0	29.9	0	0	0	0	0
CC(C)C(C)NC(=O)CN1C(=O)NC2(CCCc3ccccc32)C1=O (centres undefined)	0	-	0	0	-	-	-	-	-
CS(=O)(=O)NCc1nnc(SCc2ccc(C(F)(F)F)cc2)o1	0	-	-	101.8	0	0	0	0	0
NNC(=O)c1sccc1OCc1cccc(C(F)(F)F)c1	0	-	0	0	-	-	-	-	-
COc1ccc(/C(N)=N/OC(=O)COc2ccccc2Cl)cc1	0	0	0	0	-	-	-	-	-
Cc1nn(C)cc1CN(C)C(=O)CCc1nnc(CCC2CCCCC2)o1	0	-	0	0	-	-	-	-	-
CC1=C(C(=O)OCc2ccc3c(c2)OCO3)C(c2ccc(Cl)cc2)NC(=O)N1 (centres undefined)	0	0	0	0	-	-	-	-	-
Brc1ccc(-c2nnc3c4ccccc4nc(N4CCOCC4)n23)cc1	0	0	0	0	-	-	-	-	-
CCC(C(=O)O)N1C(=O)C2CCCCC2C1=O (centres undefined)	0	-	-	0	-	-	-	-	-
CCOC(=O)C1CCN(c2ncnc3c2cnn3-c2ccccc2)CC1	0	0	0	0	-	-	-	-	-
CC(C)Cn1c(N)c(C(=O)COC(=O)CC23CC4CC(CC(C4)C2)C3)c(=O)n(C)c1=O	0	0	0	38.2	0	0	0	0	0
CCOC(=O)C1CCN(c2ncnc3c2cnn3-c2ccc(Cl)cc2)CC1	0	0	0	48.0	0	0	0	0	0
